These results are taken from ChEMBL document CHEMBL1152930, “Discovery of tetrahydrotetramethylnaphthalene analogs as adult T-cell leukemia cell-selective proliferation inhibitors in a small chemical library constructed based on multi-template hypothesis” (Bioorg Med Chem, 2009).

Experiment [1] is described as follows: Antiproliferative activity against HTLV1-carrying human S1T cells isolated from peripheral blood mononuclear cells of adult T leukemic patient after 4 days by MTT assay. The settings on record: 96 h. It counts as functional. Summed up:
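Cells grown 4 days without or with a range of compound concentrations; viable cell number read by MTT; IC₅₀ calculated from the resulting data.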
In general terms: Tetrazolium dyes change colour on reduction, which living cells bring about.

Experiment [2] concerns MOLT-4. Nature of the experiment: Cell cycle arrest in HTLV1-deficient human MOLT4 cells assessed as accumulation at S phase at 20 uM after 24 hrs using propidium iodide/RNA staining buffer by FACS analysis. It counts as functional. Summed up:
(§1)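 Cells seeded at 1 × 10⁶/ml with or without 20 µM compound for 24 h. Then PBS wash, fixing in 1% paraformaldehyde, permeabilising in 70% ethanol and 15 min propidium iodide/RNA staining. Phase populations given as % of cells.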
For orientation: A flow cytometer gives signals particle by particle.

Experiment [3] in a line: Induction of apoptosis in HTLV1-carrying human S1T cells isolated from peripheral blood mononuclear cells of adult T leukemic patient at 20 uM after 48 hrs using fluorescein isothiocyanate-conjugated annexin V staining by FACS analysis relative to control. Format: functional. Summed up: (§2)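 Cells seeded at 1 × 10⁶/ml and held with or without 20 µM compound for 24 or 48 h. Apoptotic cells given as %; relative values are the ratio of treated to untreated apoptosis %.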

Experiment [4] in a line: Induction of apoptosis in HTLV1-carrying human S1T cells isolated from peripheral blood mononuclear cells of adult T leukemic patient at 20 uM after 24 hrs using fluorescein isothiocyanate-conjugated annexin V staining by FACS analysis relative to control. Format: functional. Summed up: as §2
A short description of experiment [5]: Cell cycle arrest in HTLV1-carrying human S1T cells isolated from peripheral blood mononuclear cells of adult T leukemic patient assessed as accumulation at G2/M phase at 20 uM after 24 hrs using propidium iodide/RNA staining buffer by FACS analysis. Format: functional. An outline of the steps: as §1
The test system of experiment [6] is MOLT-4. Nature of the experiment: Selectivity index, ratio of IC50 for HTLV1-deficient human MOLT4 cells to IC50 for HTLV1-carrying S1T cells isolated from peripheral blood mononuclear cells of adult T leukemic patient. Format: functional. An outline of the steps:
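SI taken as IC₅₀ in MOLT-4 over IC₅₀ in S1T cells. Both IC₅₀ values come from 4-day MTT viable-cell counts over a range of concentrations.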

Experiment [7] has as its system MOLT-4. In words: Induction of apoptosis in HTLV1-deficient human MOLT4 cells at 20 uM after 48 hrs using fluorescein isothiocyanate-conjugated annexin V staining by FACS analysis. It counts as functional. An outline of the steps:
as §2

The subject of experiment [8] is MOLT-4. In words: Cell cycle arrest in HTLV1-deficient human MOLT4 cells assessed as accumulation at G0/G1 phase at 20 uM after 24 hrs using propidium iodide/RNA staining buffer by FACS analysis. It counts as functional. An outline of the steps:
as §1

The nature of experiment [9]: Cell cycle arrest in HTLV1-carrying human S1T cells isolated from peripheral blood mononuclear cells of adult T leukemic patient assessed as accumulation at G0/G1 phase at 20 uM after 24 hrs using propidium iodide/RNA staining buffer by FACS analysis. Format: functional. An outline of the steps: as §1
For experiment [10], the system named is MOLT-4. In words: Induction of apoptosis in HTLV1-deficient human MOLT4 cells at 20 uM after 24 hrs using fluorescein isothiocyanate-conjugated annexin V staining by FACS analysis. Format: functional. Summed up:
as §2

Experiment [11] in a line: Cell cycle arrest in HTLV1-carrying human S1T cells isolated from peripheral blood mononuclear cells of adult T leukemic patient assessed as accumulation at S phase at 20 uM after 24 hrs using propidium iodide/RNA staining buffer by FACS analysis. It counts as functional. Summed up:
as §1

Experiment [12] is described as follows: Induction of apoptosis in HTLV1-carrying human S1T cells isolated from peripheral blood mononuclear cells of adult T leukemic patient at 20 uM after 48 hrs using fluorescein isothiocyanate-conjugated annexin V staining by FACS analysis. It counts as functional. Summed up:
as §2

Experiment [13] concerns MOLT-4. Nature of the experiment: Cell cycle arrest in HTLV1-deficient human MOLT4 cells assessed as accumulation at G2/M phase at 20 uM after 24 hrs using propidium iodide/RNA staining buffer by FACS analysis. Format: functional. Summed up:
as §1

A short description of experiment [14]: Induction of apoptosis in HTLV1-carrying human S1T cells isolated from peripheral blood mononuclear cells of adult T leukemic patient at 20 uM after 24 hrs using fluorescein isothiocyanate-conjugated annexin V staining by FACS analysis. Format: functional. Summed up: as §2
In experiment [15] the test system is MOLT-4. In words: Antiproliferative activity against HTLV1-deficient human MOLT4 cells after 4 days by MTT assay. Format: functional, cell-based. The settings on record: MOLT-4, 96 h. Summed up:
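Cells were cultured without or with a range of test-compound concentrations for 4 days. Viable cell number was then measured by MTT, and IC50 values were calculated from it. The same protocol was run in parallel on S1T cells, an ATL patient-derived line.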

Experiment [16] deals with MOLT-4. Nature of the experiment: Antiproliferative activity against human MOLT4 cells. Format: functional, cell-based.
In the next experiment the test system is U-937. Nature of the experiment: Antiproliferative activity against human U937 cells. Format: functional, cell-based.
The subject of another experiment is Jurkat. Nature of the experiment: Antiproliferative activity against human Jurkat cells. It counts as functional, cell-based.
The next experiment relates to HL-60. In words: Antiproliferative activity against human HL60 cells. Format: functional, cell-based.

What is called IC50 is the concentration at which inhibition is half-maximal. Lower therefore signals greater potency. For `CC(=O)c1cc2c(cc1O)C(C)(C)CCC2(C)C`, the concentration for half-maximal inhibition (IC50) in experiment [1] is 6.7 µM; in the experiment with MOLT-4 [15], 82.9 µM. Further, the Activity with MOLT-4 [2] stood at 46.76%; in experiment [3], 2.1%; in [4] it was 1.3%; in experiment [5], 23%; with MOLT-4 [7], 4%; in the experiment on MOLT-4 [8], 42.14%. Also, the Activity in experiment [9] came out at 37%; in the experiment on MOLT-4 [10], 7%; in [11], 40%; in [12], 10.1%; in the experiment on MOLT-4 [13], 11.1%; in experiment [14], 10.1%. Further, in the experiment on MOLT-4 [6], the “Ratio IC50” value turned out to be 12.4.

For `CC(=O)c1cc(C)cc(C)c1`, the half-inhibitory concentration (IC50) (in experiment [1]; in the experiment with MOLT-4 [15]) was above 100 µM each time.

In the case of `CC1(C)CCC(C)(C)c2cc(C(=O)O)ccc21`, the half-maximal inhibitory concentration (IC50) in experiment [1] is above 100 µM; in the experiment with MOLT-4 [15] it was 61.1 µM.

On to `CCC(=O)c1cc2c(cc1O)C(C)(C)CCC2(C)C`, for which the 50% inhibitory concentration (IC50) stood at 4.7 µM in [1] and 32.3 µM in the experiment with MOLT-4 [15]. For the same compound, in the experiment on MOLT-4 [6], the “Ratio IC50” value worked out at 6.9.

As to `CC1(C)CCC(C)(C)c2ccccc21`, the IC50 (in [1]; in the experiment on MOLT-4 [15]) was above 100 µM throughout.

As to `CC(C)C(=O)c1ccc2c(c1)C(C)(C)CCC2(C)C`, the IC50 came out at 3.8 µM in experiment [1] and 34.6 µM with MOLT-4 [15]. For the same compound, in the experiment with MOLT-4 [6], the “Ratio IC50” value is on record as 9.1.

As for `CC(=S)c1cc2c(cc1O)C(C)(C)CCC2(C)C`, the IC50 was 6.9 µM in [1] and 36.4 µM in the experiment on MOLT-4 [15]. Further, the “Ratio IC50” value in the experiment on MOLT-4 [6] turned out to be 5.3.

Take `CC1(C)CCC(C)(C)c2cc(C(=O)c3ccccc3)c(O)cc21`: the IC50 in experiment [1] worked out at 15.2 µM; in the experiment on MOLT-4 [15], 28.3 µM. Further, the “Ratio IC50” value in the experiment on MOLT-4 [6] amounted to 1.9.

As for `CC1(C)CCC(C)(C)c2cc(C(=O)c3ccccc3)ccc21`, the IC50 came to 7 µM in experiment [1] and 11.8 µM with MOLT-4 [15]. In the experiment on MOLT-4 [6], the “Ratio IC50” value was 1.7.

With `CCC(=O)c1ccc2c(c1)C(C)(C)CCC2(C)C`, the IC50 was found to be 4.7 µM in [1] and 21.5 µM with MOLT-4 [15]. Also, the “Ratio IC50” value in the experiment on MOLT-4 [6] amounted to 4.6.

On to `CON(C)C(=O)c1ccc2c(c1)C(C)(C)CCC2(C)C`, for which the 50% inhibitory concentration (IC50) worked out at 12.6 µM in [1] and 9.9 µM in the experiment with MOLT-4 [15]. Besides, in the experiment with MOLT-4 [6], the “Ratio IC50” value turned out to be 0.8.

Take `CC(C)C(=O)c1cc2c(cc1O)C(C)(C)CCC2(C)C`: the IC50 in experiment [1] came to 6 µM; in the experiment on MOLT-4 [15] it was 31.9 µM. Also, the “Ratio IC50” value with MOLT-4 [6] came out at 5.3.

As to `CC1(C)CCC(C)(C)c2cc(C(=O)O)c(O)cc21`, the IC50 in experiment [1] was found to be 29.7 µM; in the experiment with MOLT-4 [15] it was 44.4 µM. Moreover, in the experiment on MOLT-4 [6], the “Ratio IC50” value was 1.5.

`CC(=O)c1ccc2c(c1)C(C)(C)CCC2(C)C`: the IC50 in [1] was determined as 6.9 µM; in the experiment on MOLT-4 [15], 66 µM. Further, in the experiment on MOLT-4 [6], the “Ratio IC50” value is listed as 9.6.

`CC(C)(C)C(=O)c1cc2c(cc1O)C(C)(C)CCC2(C)C`: the 50% inhibitory concentration (IC50) in experiment [1] stood at 41.5 µM; in the experiment with MOLT-4 [15], 43.2 µM. Besides, the “Ratio IC50” value with MOLT-4 [6] is on record as 1.

Turning to `CC1(C)CCC(C)(C)c2cc(NC(=O)c3ccc(C(=O)O)cc3)ccc21` [TAMIBAROTENE], the IC50 with MOLT-4 [16] was determined as 19.5 µM; in the experiment with U-937, 20.2 µM; in the experiment with Jurkat, 17.3 µM; in the experiment with HL-60, 6 µM.

Regarding `CC(=O)c1ccc(C)c(C)c1`, the half-inhibitory concentration (IC50) (in experiment [1]; in the experiment with MOLT-4 [15]) was above 100 µM each time.

In the case of `CC1(C)CCC(C)(C)c2cc(C(N)=O)ccc21`, the half-inhibitory concentration (IC50) in experiment [1] came to 37 µM; with MOLT-4 [15], 39.4 µM. For the same compound, the “Ratio IC50” value in the experiment on MOLT-4 [6] is given as 1.1.

On to `COc1cc2c(cc1C(C)=O)C(C)(C)CCC2(C)C`, for which the IC50 in [1] was found to be 7 µM; in the experiment with MOLT-4 [15], 11.9 µM. Further, the “Ratio IC50” value in the experiment on MOLT-4 [6] is 1.7.

In the case of `CC(O)c1ccc2c(c1)C(C)(C)CCC2(C)C` (racemic), the 50% inhibitory concentration (IC50) in experiment [1] came out at 39.3 µM; in the experiment on MOLT-4 [15], 34.4 µM. The “Ratio IC50” value in the experiment with MOLT-4 [6] is given as 0.87.

With `CC1(C)CCC(C)(C)c2cc(C=O)ccc21`, the 50% inhibitory concentration (IC50) worked out at 33 µM in [1] and 24.8 µM with MOLT-4 [15]. Moreover, in the experiment on MOLT-4 [6], the “Ratio IC50” value is given as 0.75.

With `CC(=O)c1ccc(C)cc1C`, the half-inhibitory concentration (IC50) (in experiment [1]; in the experiment with MOLT-4 [15]) was above 100 µM throughout.
